Molecular target: T1, Cytochrome P450 2B1 (Rattus norvegicus, UniProt P00176)
T1 sequence (P00176 whole entry): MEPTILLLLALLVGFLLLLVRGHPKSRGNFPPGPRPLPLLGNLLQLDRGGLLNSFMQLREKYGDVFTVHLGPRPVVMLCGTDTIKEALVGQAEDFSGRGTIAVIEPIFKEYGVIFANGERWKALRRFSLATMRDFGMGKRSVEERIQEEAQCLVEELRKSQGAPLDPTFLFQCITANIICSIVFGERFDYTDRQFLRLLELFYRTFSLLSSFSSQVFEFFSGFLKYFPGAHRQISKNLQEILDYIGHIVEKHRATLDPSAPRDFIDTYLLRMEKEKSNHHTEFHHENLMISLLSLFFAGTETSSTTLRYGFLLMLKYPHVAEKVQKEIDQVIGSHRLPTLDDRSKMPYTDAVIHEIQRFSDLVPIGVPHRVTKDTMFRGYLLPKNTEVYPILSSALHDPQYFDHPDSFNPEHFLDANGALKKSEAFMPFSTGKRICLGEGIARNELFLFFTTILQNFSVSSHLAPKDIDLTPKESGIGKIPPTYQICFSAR
Assay: Inhibitory potency to aminopyrine N-demethylase activity (P450) in hepatic microsomes from phenobarbitone-induced rats.
In short: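 Microsomes (105000g pellet) from livers of male Wistar rats (100–150 g) given phenobarbitone ip on consecutive days. A 3.0 mL mix in 0.1 M K phosphate, pH 7.4, held aminopyrine 1.61 μmol, NADPH-generating system, semicarbazide and 5.6 mg protein, run 15 min. Formaldehyde was read by Nash/Hantzsch. Inhibitor went in DMSO or 0.07 M HCl, with solvent in controls. I50 came from seven concentrations.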

SMILES | IC50 [µM]
c1cncc(-c2nc3ccccc3[nH]2)c1 | 200
OC(c1ccccc1)c1nc2ccccc2[nH]1 (stereo not drawn) | 158
ClCc1nc2ccccc2[nH]1 | 141
CCCCC(=O)Nc1ccc2nc(C)[nH]c2c1 | 417
Fc1ccc2[nH]cnc2c1 | 437
NCc1nc2ccccc2[nH]1 | 457
CCCCCc1nc2cc(NC(C)=O)ccc2[nH]1 | 158
CCc1nc2ccc(C)cc2[nH]1 | 269
Cc1cccc2[nH]cnc12 | 525
Cc1nc2c(C)c(C)ccc2[nH]1 | 251
Cc1nc2ccc([N+](=O)[O-])cc2[nH]1 | 219
c1ccc2[nH]c(C3CC3)nc2c1 | 251
CCCc1nc2cc(C)c(C)cc2[nH]1 | 110
FC(F)(F)c1nc2ccccc2[nH]1 | 257
O=[N+]([O-])c1cc(Cl)cc2[nH]cnc12 | 129
CC(C)(C)c1nc2ccccc2[nH]1 | 302
CC(=O)Nc1ccc2nc(C)[nH]c2c1 | 1260
CC(C)Cc1nc2ccccc2[nH]1 | 158
CCCCc1nc2ccccc2[nH]1 | 120
Cc1nc2cc(Cl)ccc2[nH]1 | 151
CC(=O)Nc1cc(Cl)cc2[nH]c(C)nc12 | 309
CC(C)c1nc2ccccc2[nH]1 | 537
Clc1ccc2[nH]cnc2c1 | 158
Cc1ccc2nc(C)[nH]c2c1 | 479
O=[N+]([O-])c1cccc2[nH]cnc12 | 468
Cc1nc2cc(NC(=O)c3ccccc3)ccc2[nH]1 | 302
O=[N+]([O-])c1ccc2[nH]cnc2c1 [5-Nitro-1H-benzoimidazole] | 309
Cc1ccc2[nH]cnc2c1 [5-methyl-1H-benzimidazole] | 575

— BindingDB's records for doi:10.1021/jm00350a002 (1982)
